≈ marks a conversion by molar mass, not a printed value.
Key:
Type in all cases: functional
Candida parapsilosis [1] = test: Antifungal activity against Candida parapsilosis JLC 30365 by broth microdilution method; conditions: Lodderomyces parapsilosis
How it was run: (§1)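 MICs were determined by broth microdilution following NCCLS guidelines (M38-P for filamentous fungi). The panel covered four yeast species and two Aspergillus species, with two strains per species. Itraconazole served as positive control.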

Pichia kudriavzevii [2] = test: Antifungal activity against Candida krusei JLC 30386 by broth microdilution method; how it was run: as §1
Cryptococcus neoformans [3] = test: Antifungal activity against Cryptococcus neoformans JLC 50123 by broth microdilution method; how it was run: as §1
Aspergillus flavus [4] = test: Antifungal activity against Aspergillus flavus JLC 40437 by broth microdilution method; how it was run: as §1
Aspergillus fumigatus [5] = test: Antifungal activity against Aspergillus fumigatus JLC 30506 by broth microdilution method; how it was run: as §1
Aspergillus fumigatus [6] = test: Antifungal activity against Aspergillus fumigatus JLC 30883 by broth microdilution method; how it was run: as §1
Aspergillus flavus [7] = test: Antifungal activity against Aspergillus flavus JLC 30784 by broth microdilution method; how it was run: as §1
Candida albicans [8] = test: Antifungal activity against Candida albicans JLC 30364 by broth microdilution method; how it was run: as §1
Candida albicans [9] = test: Antifungal activity against Candida albicans JLC 31374 by broth microdilution method; how it was run: as §1
Cryptococcus neoformans [10] = test: Antifungal activity against Cryptococcus neoformans JLC 50122 by broth microdilution method; how it was run: as §1
Candida parapsilosis [11] = test: Antifungal activity against Candida parapsilosis JLC 30275 by broth microdilution method; conditions: Lodderomyces parapsilosis; how it was run: as §1
Pichia kudriavzevii [12] = test: Antifungal activity against Candida krusei JLC 30366 by broth microdilution method; how it was run: as §1

Row | SMILES | MIC (Candida parapsilosis [1]) | MIC (Pichia kudriavzevii [2]) | MIC (Cryptococcus neoformans [3]) | MIC (Aspergillus flavus [4]) | MIC (Aspergillus fumigatus [5]) | MIC (Aspergillus fumigatus [6]) | MIC (Aspergillus flavus [7]) | MIC (Candida albicans [8]) | MIC (Candida albicans [9]) | MIC (Cryptococcus neoformans [10]) | MIC (Candida parapsilosis [11]) | MIC (Pichia kudriavzevii [12])
1 | CC(C)Cn1ncn(-c2ccc(N3CCN(c4ccc(OC[C@H]5CO[C@](Cn6cncn6)(c6ccc(F)cc6F)O5)cc4)CC3)cn2)c1=O | 0.25 µg/mL (≈ 0.371 µM) | 0.125 µg/mL (≈ 0.186 µM) | 0.25 µg/mL (≈ 0.371 µM) | 0.0625 µg/mL (≈ 0.0928 µM) | 0.125 µg/mL (≈ 0.186 µM) | 0.125 µg/mL (≈ 0.186 µM) | 0.0625 µg/mL (≈ 0.0928 µM) | 0.015 µg/mL (≈ 0.0223 µM) | 0.015 µg/mL (≈ 0.0223 µM) | 0.25 µg/mL (≈ 0.371 µM) | 0.25 µg/mL (≈ 0.371 µM) | 0.125 µg/mL (≈ 0.186 µM)
2 | O=c1n(-c2ccc(N3CCN(c4ccc(OC[C@H]5CO[C@](Cn6cncn6)(c6ccc(F)cc6F)O5)cc4)CC3)nc2)cnn1CCCO | 0.0625 µg/mL (≈ 0.0925 µM) | 0.0625 µg/mL (≈ 0.0925 µM) | < 0.0625 µg/mL | 0.25 µg/mL (≈ 0.37 µM) | 1 µg/mL (≈ 1.48 µM) | 1 µg/mL (≈ 1.48 µM) | 0.25 µg/mL (≈ 0.37 µM) | < 0.0625 µg/mL | < 0.0625 µg/mL | < 0.0625 µg/mL | 0.0625 µg/mL (≈ 0.0925 µM) | 0.0625 µg/mL (≈ 0.0925 µM)
3 | CC(CO)Cn1ncn(-c2ccc(N3CCN(c4ccc(OC[C@H]5CO[C@](Cn6cncn6)(c6ccc(F)cc6F)O5)cc4)CC3)cn2)c1=O (stereo partly drawn) | < 0.0156 µg/mL | < 0.0156 µg/mL | 0.03 µg/mL (≈ 0.0435 µM) | 0.125 µg/mL (≈ 0.181 µM) | 0.5 µg/mL (≈ 0.725 µM) | 0.5 µg/mL (≈ 0.725 µM) | 0.125 µg/mL (≈ 0.181 µM) | < 0.0156 µg/mL | < 0.0156 µg/mL | 0.03 µg/mL (≈ 0.0435 µM) | < 0.0156 µg/mL | < 0.0156 µg/mL
4 | CCC(C)n1ncn(-c2ccc(N3CCN(c4ccc(OC[C@H]5CO[C@](Cn6cncn6)(c6ccc(F)cc6F)O5)cc4)CC3)cn2)c1=O (stereo partly drawn) | 0.5 µg/mL (≈ 0.742 µM) | 0.0625 µg/mL (≈ 0.0928 µM) | 1 µg/mL (≈ 1.48 µM) | 0.5 µg/mL (≈ 0.742 µM) | 0.5 µg/mL (≈ 0.742 µM) | 0.5 µg/mL (≈ 0.742 µM) | 0.5 µg/mL (≈ 0.742 µM) | 0.03 µg/mL (≈ 0.0445 µM) | 0.03 µg/mL (≈ 0.0445 µM) | 1 µg/mL (≈ 1.48 µM) | 0.5 µg/mL (≈ 0.742 µM) | 0.0625 µg/mL (≈ 0.0928 µM)
